Laboratory results published in ChEMBL document CHEMBL3098002, “Cassaine diterpene alkaloids from Erythrophleum fordii and their anti-angiogenic effect” (Bioorg Med Chem Lett, 2014).
The source made the active and inactive calls. The calls are words filed in the database; no cut-off is given here.

Legend:
HUVEC [1] = assay: Antiangiogenic activity against HUVEC assessed as inhibition of capillary-like tube formation at 30 ug/ml after 15 hrs by Matrigel assay relative to control; format: functional; settings: Homo sapiens
In short: (§1)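 HUVECs were grown in M199 with 20% FBS, 1% penicillin/streptomycin, 0.01% heparin and ECGS on 0.2% gelatin-coated plates at 37 °C in 5% CO2. For the assay, 1 × 10^4 cells were suspended in medium containing compound and added onto polymerized Matrigel at 37 °C. Cultures were photographed at ×100 and tubes counted. Values were normalized to solvent controls (100%), n = 3, mean ± SD.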

HUVEC [2] = assay: Antiangiogenic activity against HUVEC assessed as inhibition of capillary-like tube formation at 3 ug/ml after 15 hrs by Matrigel assay relative to control; format: functional; settings: Homo sapiens; in short: as §1
HUVEC [3] = assay: Cytotoxicity against HUVEC assessed as cell viability at 3 to 30 ug/ml after 48 hrs by MTT assay; format: cell-based; settings: human
In short: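 HUVECs were grown on gelatin-coated plates to 80% confluency, then treated for 48 h alongside a 0.1% DMSO control. MTT was added to a final 0.05% for 3 h at 37 °C. Formazan was dissolved in DMSO and read at 570 nm against 630 nm reference. Viability was expressed as a percentage of untreated cells.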

HUVEC [4] = assay: Cytotoxicity against HUVEC at 3 to 30 ug/ml by LDH release assay; format: cell-based; settings: human
HUVEC [5] = assay: Antiangiogenic activity against HUVEC assessed as inhibition of capillary-like tube formation at 3 to 30 ug/ml after 15 hrs by Matrigel assay relative to control; format: functional, cell-based; settings: Homo sapiens; in short: as §1

SMILES	inhibition at 30 µg/mL (HUVEC [1])	inhibition at 3 µg/mL (HUVEC [2])	Activity (HUVEC [3])	Activity (HUVEC [4])	inhibition (HUVEC [5])	inhibition (HUVEC [2])
COC(=O)[C@@]1(C)[C@@H](OC(C)=O)CC[C@@]2(C)[C@H]1CC(=O)[C@H]1[C@@H](C)/C(=C/C(=O)N(C)CCO)CC[C@@H]12	4.5%	42%	Non-toxic	Toxic	Active	
COC(=O)[C@@]1(C)CCC[C@@]2(C)[C@H]1[C@@H](O)C(=O)[C@H]1[C@@H](C)/C(=C/C(=O)N(C)CCO)CC[C@@H]12			Non-toxic			Active
COC(=O)[C@]1(C)[C@@H]2CC(=O)[C@H]3[C@@H](C)/C(=C/C(=O)N(C)CCO)CC[C@@H]3[C@@]2(C)CC[C@@H]1O			Non-toxic			Active
COC(=O)[C@]1(C)[C@@H]2CC[C@H]3[C@@H](C)/C(=C/C(=O)N(C)CCO)CC[C@@H]3[C@@]2(C)CC[C@@H]1O			Non-toxic			Active
COc1cc(/C=C/C(=O)CC(=O)/C=C/c2ccc(O)c(OC)c2)ccc1O [CURCUMIN]		45%				
COC(=O)[C@@]1(C)[C@@H](OC(C)=O)CC[C@@]2(C)[C@H]1[C@@H](O)C(=O)[C@H]1[C@@H](C)/C(=C/C(=O)N(C)CCO)CC[C@@H]12			Non-toxic			Active
COC(=O)[C@@]1(C)CCC[C@@]2(C)[C@H]1CC(=O)[C@H]1[C@@H](C)/C(=C/C(=O)N(C)CCO)CC[C@@H]12			Non-toxic			Active
